Data from the M2OR odorant receptor database.
Where a chain is given by its changes, count along the chain named.

Experiments:
Conditions in all cases: stereoisomer not certain
OR4X2 (Homo sapiens) = molecular target: T1, OR4X2 (Homo sapiens) (UniProt Q8NGF9)
T1 sequence (whole entry): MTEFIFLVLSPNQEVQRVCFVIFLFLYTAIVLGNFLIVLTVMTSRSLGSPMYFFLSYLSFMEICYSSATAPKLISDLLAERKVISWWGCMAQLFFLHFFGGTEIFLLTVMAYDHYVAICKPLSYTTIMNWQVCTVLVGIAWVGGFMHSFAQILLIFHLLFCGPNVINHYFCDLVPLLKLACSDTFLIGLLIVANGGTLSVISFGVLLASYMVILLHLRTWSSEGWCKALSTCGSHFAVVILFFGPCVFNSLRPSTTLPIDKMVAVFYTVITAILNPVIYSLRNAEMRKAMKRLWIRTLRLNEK
Procedure, shortened: (§1)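 Each receptor–molecule pair is labelled responsive or non-responsive (inactive) according to whether the original authors judged the measured signal statistically different from baseline. The data were taken from the main text and supplementary material of published papers and checked for typos and inconsistencies. Assay methods differed by source, with transient luciferase assays in mammalian cell lines being common.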

OR51B5 (Homo sapiens) = molecular target: T2, OR51B5 (Homo sapiens) (UniProt Q9H339)
T2 sequence (whole entry): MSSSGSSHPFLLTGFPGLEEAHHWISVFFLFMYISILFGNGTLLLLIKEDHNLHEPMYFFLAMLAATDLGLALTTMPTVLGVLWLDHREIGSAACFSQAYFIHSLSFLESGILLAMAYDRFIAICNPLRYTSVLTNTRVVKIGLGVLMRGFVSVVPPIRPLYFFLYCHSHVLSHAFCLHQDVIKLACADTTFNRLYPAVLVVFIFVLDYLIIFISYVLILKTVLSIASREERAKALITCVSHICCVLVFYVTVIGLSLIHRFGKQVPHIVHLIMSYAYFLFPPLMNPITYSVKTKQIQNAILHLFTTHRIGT
Procedure, shortened: as §1

OR4S2 (Homo sapiens) = molecular target: T3, OR4S2 (Homo sapiens) (UniProt Q8NH73)
T3 sequence (whole entry): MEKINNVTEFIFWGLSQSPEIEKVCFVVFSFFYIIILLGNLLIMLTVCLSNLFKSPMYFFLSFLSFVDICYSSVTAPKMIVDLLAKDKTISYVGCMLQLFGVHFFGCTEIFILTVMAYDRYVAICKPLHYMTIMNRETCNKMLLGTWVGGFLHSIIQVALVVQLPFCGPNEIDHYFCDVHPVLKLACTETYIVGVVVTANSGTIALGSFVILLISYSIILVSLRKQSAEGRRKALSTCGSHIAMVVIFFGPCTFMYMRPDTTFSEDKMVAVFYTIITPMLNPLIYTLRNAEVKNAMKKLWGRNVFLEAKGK
Procedure, shortened: as §1

OR4X1 (Homo sapiens) = molecular target: T4, OR4X1 (Homo sapiens) (UniProt Q8NH49)
T4 sequence (whole entry): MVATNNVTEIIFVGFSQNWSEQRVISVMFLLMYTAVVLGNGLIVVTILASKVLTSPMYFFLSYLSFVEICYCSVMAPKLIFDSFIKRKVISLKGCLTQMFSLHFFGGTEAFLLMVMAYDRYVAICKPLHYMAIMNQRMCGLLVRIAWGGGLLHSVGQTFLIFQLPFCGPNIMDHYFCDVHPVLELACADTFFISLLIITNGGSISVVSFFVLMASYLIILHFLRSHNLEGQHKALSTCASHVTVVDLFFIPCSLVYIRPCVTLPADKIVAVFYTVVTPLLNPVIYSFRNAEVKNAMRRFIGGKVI
Procedure, shortened: as §1

OR51A2 (Homo sapiens) = molecular target: T5, OR51A2 (Homo sapiens) (UniProt Q8NGJ7)
T5 sequence (whole entry): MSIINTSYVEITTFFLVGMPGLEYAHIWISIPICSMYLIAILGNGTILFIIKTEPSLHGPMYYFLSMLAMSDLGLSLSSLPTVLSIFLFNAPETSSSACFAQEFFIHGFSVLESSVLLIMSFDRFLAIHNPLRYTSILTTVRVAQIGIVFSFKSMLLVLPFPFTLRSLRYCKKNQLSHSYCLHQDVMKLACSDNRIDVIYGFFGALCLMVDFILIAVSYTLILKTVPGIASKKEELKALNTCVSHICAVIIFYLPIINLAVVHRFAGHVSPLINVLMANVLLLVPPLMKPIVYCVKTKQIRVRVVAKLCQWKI
Procedure, shortened: as §1

OR51A4 (Homo sapiens) = molecular target: T6, OR51A4 (Homo sapiens) (UniProt Q8NGJ6)
T6 sequence (whole entry): T5 sequence (whole entry) with G59E, T94I, S97N, S167N, P227L, E235Q, G267R, M288T, K289N, W311R
Procedure, shortened: as §1

OR51A7 (Homo sapiens) = molecular target: T7, OR51A7 (Homo sapiens) (UniProt Q8NH64)
T7 sequence (whole entry): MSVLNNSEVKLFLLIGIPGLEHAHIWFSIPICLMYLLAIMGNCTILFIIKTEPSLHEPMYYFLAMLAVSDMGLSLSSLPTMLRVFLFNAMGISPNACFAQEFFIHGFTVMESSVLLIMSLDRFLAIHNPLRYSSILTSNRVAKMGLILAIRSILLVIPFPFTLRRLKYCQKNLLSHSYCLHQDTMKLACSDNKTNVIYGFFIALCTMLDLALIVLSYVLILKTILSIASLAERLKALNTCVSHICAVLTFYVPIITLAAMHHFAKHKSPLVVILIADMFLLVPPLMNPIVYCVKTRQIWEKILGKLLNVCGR
Procedure, shortened: as §1

OR51B2 (Homo sapiens) = molecular target: T8, OR51B2 (Homo sapiens) (UniProt Q9Y5P1)
T8 sequence (whole entry): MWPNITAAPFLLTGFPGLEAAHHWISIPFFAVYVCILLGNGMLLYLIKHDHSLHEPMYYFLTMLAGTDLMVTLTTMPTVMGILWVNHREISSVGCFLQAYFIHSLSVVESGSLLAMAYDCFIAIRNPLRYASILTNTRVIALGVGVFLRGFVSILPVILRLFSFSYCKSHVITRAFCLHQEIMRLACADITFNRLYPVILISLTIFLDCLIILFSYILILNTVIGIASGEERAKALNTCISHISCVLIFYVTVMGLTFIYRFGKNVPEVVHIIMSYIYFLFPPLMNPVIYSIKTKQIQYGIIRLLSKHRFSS
Procedure, shortened: as §1

OR51B4 (Homo sapiens) = molecular target: T9, OR51B4 (Homo sapiens) (UniProt Q9Y5P0)
T9 sequence (whole entry): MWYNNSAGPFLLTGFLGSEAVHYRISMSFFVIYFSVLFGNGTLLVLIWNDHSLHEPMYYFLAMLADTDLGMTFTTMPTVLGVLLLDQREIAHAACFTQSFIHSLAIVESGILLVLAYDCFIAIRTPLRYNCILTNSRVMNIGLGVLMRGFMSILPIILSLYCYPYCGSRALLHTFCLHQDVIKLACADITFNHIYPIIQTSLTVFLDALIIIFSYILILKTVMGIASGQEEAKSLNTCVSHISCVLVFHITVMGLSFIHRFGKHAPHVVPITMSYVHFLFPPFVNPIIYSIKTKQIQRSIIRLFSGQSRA
Procedure, shortened: as §1

OR51B6 (Homo sapiens) = molecular target: T10, OR51B6 (Homo sapiens) (UniProt Q9H340)
T10 sequence (whole entry): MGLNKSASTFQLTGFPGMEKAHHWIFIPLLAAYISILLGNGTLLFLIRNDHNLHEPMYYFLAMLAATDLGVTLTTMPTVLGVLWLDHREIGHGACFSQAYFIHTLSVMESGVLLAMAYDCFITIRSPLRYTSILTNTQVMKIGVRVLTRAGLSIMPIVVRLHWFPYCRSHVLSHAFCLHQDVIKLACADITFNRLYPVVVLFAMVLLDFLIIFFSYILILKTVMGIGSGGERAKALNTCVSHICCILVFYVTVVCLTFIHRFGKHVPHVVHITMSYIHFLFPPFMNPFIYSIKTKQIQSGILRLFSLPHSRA
Procedure, shortened: as §1

Measured: odorant receptor agonist call;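 note: active if original authors judged signal statistically different from baseline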

CC(C)=CCCC(C)=CCO
inactive: OR4X2 (Homo sapiens) | OR51B5 (Homo sapiens)

CCCCC(S)C(C)CO (stereo not drawn)
inactive: all assays above

CCCC(S)CCOC(C)=O (stereo not drawn)
inactive: all assays above

Cc1cccc(C)c1C
inactive: OR51B5 (Homo sapiens)

CCCCCC(S)C(C)CO (stereo not drawn)
inactive: all assays above

CC1=C(O)C(=O)OC1C (stereo not drawn)
inactive: all assays above

CCCCCCCCCCCCCC(=O)OCC
inactive: OR51B5 (Homo sapiens)

Cc1cnc(C)c(C)n1
inactive: all assays above

CC1=C(O)C(=O)C(C)O1 (stereo not drawn)
inactive: all assays above

CCCCCCCCO
inactive: OR51B5 (Homo sapiens)

CC(CO)CS (stereo not drawn)
inactive: all assays above

CCCCCC1CCCC(=O)O1 (stereo not drawn)
not listed: OR4X2 (Homo sapiens) | OR4S2 (Homo sapiens) | OR4X1 (Homo sapiens)
inactive: all other assays above

CCCC(=O)CC
inactive: OR51B5 (Homo sapiens)

CC(=O)c1c(C)c([N+](=O)[O-])c(C(C)(C)C)c([N+](=O)[O-])c1C
inactive: all assays above
